Measurements taken from ChEMBL document CHEMBL1151744, “New analgesics synthetically derived from the paracetamol metabolite N-(4-hydroxyphenyl)-(5Z,8Z,11Z,14Z)-icosatetra-5,8,11,14-enamide” (J Med Chem, 2008).
Activity calls are given as the source filed them. No cut-off for these calls is given here.

Experiments:
[1] = system: Mus musculus; experiment: Antinociceptive activity against formalin-induced nociceptive behavior in C57BL/6 mouse assessed as mean licking time at 27.5 mg/kg, ip administered 15 mins prior to formalin challenge measured after 15 to 45 mins relative to control; format: functional; settings: route intraperitoneal
In short: (§1)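 C57BL/6 mice (n = 6-8 per group) were habituated 15-20 min in an observation chamber with mirrors, then given the compound ip at 6 µL/g in PBS/DMSO. Formalin (5%, 20 µL) went into the dorsal left hind paw 15 min later. Licking of the injected paw was summed over 0-10 min (phase 1) and 15-45 min (phase 2) and expressed as % of the vehicle control. Groups were compared by t test.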

[2] = system: Mus musculus; experiment: Antinociceptive activity against formalin-induced nociceptive behavior in C57BL/6 mouse assessed as mean licking time at 55 mg/kg, ip administered 15 mins prior to formalin challenge measured after 15 to 45 mins relative to control; format: functional; settings: route intraperitoneal; in short: as §1
[3] = system: Mus musculus; experiment: Antinociceptive activity against formalin-induced nociceptive behavior in C57BL/6 mouse assessed as mean licking time at 275 mg/kg, ip administered 15 mins prior to formalin challenge measured after 15 to 45 mins relative to control; format: functional; settings: route intraperitoneal; in short: as §1
[4] = target: T1, Fatty-acid amide hydrolase 1 (Rattus norvegicus) (UniProt P97612); experiment: Inhibition of FAAH in rat brain membrane assessed as [14C]anandamide hydrolysis at 50 uM by scintillation counting; format: cell membranes
T1 sequence (whole entry): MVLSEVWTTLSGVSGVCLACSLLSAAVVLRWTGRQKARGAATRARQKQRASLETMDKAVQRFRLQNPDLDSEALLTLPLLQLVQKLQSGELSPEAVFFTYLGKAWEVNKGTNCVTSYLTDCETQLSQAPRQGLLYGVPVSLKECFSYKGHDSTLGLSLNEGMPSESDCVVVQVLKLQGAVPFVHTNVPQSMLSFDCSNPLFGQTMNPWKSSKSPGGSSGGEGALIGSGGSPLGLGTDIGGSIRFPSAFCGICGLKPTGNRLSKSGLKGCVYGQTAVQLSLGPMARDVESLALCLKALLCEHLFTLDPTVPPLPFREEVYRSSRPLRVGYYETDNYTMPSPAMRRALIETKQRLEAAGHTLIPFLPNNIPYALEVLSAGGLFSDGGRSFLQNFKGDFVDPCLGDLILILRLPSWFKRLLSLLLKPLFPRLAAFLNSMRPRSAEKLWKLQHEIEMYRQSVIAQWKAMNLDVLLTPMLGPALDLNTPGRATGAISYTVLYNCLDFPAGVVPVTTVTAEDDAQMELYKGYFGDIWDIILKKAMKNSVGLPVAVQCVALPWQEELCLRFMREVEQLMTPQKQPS
In short: (§2)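 Enzyme source was a rat brain membrane pellet resuspended in 50 mM Tris-HCl, pH 9.0, 70 µg protein per assay. It was incubated with compound (10 or 50 µM) and [14C]anandamide (10000 cpm) for 30 min at 37 °C. After CHCl3/MeOH (1:1) extraction, [14C]ethanolamine in the aqueous phase was counted by scintillation. Points were run in duplicate.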

[5] = target: T2, Cannabinoid receptor 1 (Homo sapiens, UniProt P21554); experiment: Displacement of [3H]CP-55940 from human recombinant CB1 receptor expressed in HEK293 cells at 10 uM; format: cell-based
[6] = target: T3, Cannabinoid receptor 2 (Homo sapiens, UniProt P34972); experiment: Displacement of [3H]CP-55940 from human recombinant CB2 receptor expressed in HEK293 cells at 10 uM; format: cell-based
[7] = target: Prostaglandin G/H synthase 1 (Homo sapiens, UniProt P23219); experiment: Inhibition of cyclooxygenase 1 in human whole blood assessed as thromboxane B2 level; format: tissue-based
In short: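 Fresh whole blood came from a healthy volunteer free of NSAIDs for 2 weeks. 1 mL aliquots received test agent in DMSO and were left to clot for 1 h at 37 °C. Serum TXB2 was measured by GC-MS/MS, in quadruplicate.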

[8] = species on record: Mus musculus; experiment: Toxicity in C57BL/6 mouse assessed as loss of locomotor behavior; format: organism-based; settings: in vivo
[9] = system: Mus musculus; experiment: Antinociceptive activity against formalin-induced nociceptive behavior in C57BL/6 mouse assessed as mean licking time lat 27.5 mg/kg, ip administered 15 mins prior to formalin challenge measured upto 10 mins relative to control; format: functional; settings: route intraperitoneal; in short: as §1
[10] = system: Mus musculus; experiment: Antinociceptive activity against formalin-induced nociceptive behavior in C57BL/6 mouse assessed as mean licking time at 55 mg/kg, ip administered 15 mins prior to formalin challenge measured upto 10 mins relative to control; format: functional; settings: route intraperitoneal; in short: as §1
[11] = system: Mus musculus; experiment: Antinociceptive activity against formalin-induced nociceptive behavior in C57BL/6 mouse assessed as mean licking time at 275 mg/kg, ip administered 15 mins prior to formalin challenge measured upto 10 mins relative to control; format: functional; settings: route intraperitoneal; in short: as §1
[12] = target: T4, Prostaglandin G/H synthase 2 (Homo sapiens) (UniProt P35354); experiment: Inhibition of cyclooxygenase 2 in human whole blood assessed as prostaglandin E2 level
T4 sequence (whole entry): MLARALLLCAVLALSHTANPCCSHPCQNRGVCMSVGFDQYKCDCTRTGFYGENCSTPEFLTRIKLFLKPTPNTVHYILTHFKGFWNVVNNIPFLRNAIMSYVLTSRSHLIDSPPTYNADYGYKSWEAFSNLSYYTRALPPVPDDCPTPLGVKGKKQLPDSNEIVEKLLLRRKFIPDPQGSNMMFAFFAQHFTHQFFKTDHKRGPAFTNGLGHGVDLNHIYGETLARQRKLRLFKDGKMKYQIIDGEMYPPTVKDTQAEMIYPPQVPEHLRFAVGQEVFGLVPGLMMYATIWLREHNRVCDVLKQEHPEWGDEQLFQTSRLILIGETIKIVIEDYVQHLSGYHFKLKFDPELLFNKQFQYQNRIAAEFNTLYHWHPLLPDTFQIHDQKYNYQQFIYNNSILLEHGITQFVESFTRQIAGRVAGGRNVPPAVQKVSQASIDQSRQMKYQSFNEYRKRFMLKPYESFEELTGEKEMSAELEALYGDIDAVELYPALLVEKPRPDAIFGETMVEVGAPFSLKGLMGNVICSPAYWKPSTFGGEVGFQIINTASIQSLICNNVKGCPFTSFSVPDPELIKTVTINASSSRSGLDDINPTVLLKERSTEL

[13] = system: Mus musculus; experiment: Toxicity in C57BL/6 mouse assessed as loss of locomotor behavior at 325 mg/kg; format: organism-based; parameters: dose 325 mg/kg; settings: in vivo
[14] = target: T5, Prostaglandin G/H synthase 2 (Homo sapiens, UniProt P35354); experiment: Inhibition of cyclooxygenase 2 in human whole blood assessed as prostaglandin E2 level
T5 sequence (P35354 whole entry): T4 sequence (whole entry)

[15] = target: T2, Cannabinoid receptor 1; experiment: Displacement of [3H]CP-55940 from human recombinant CB1 receptor expressed in HEK293 cells; format: cell-based
In short: (§3)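 Membranes were from HEK-293 cells overexpressing human CB1 or CB2, with [3H]CP-55,940 as radioligand (Kd 0.18 nM CB1, 0.31 nM CB2). Test compound (1 nM-10 µM) was incubated 90 min at 30 °C. Displaced radioligand was counted by scintillation. Ki came from IC50 via Cheng-Prusoff, with triplicate points; single-concentration screens were run in duplicate.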

[16] = target: T3, Cannabinoid receptor 2; experiment: Displacement of [3H]CP-55940 from human recombinant CB2 receptor expressed in HEK293 cells; format: cell-based; in short: as §3
[17] = target: T1, Fatty-acid amide hydrolase 1 (Rattus norvegicus); experiment: Inhibition of FAAH in rat brain membrane assessed as [14C]anandamide hydrolysis at 10 uM by scintillation counting; format: cell membranes; in short: as §2

T3 sequence (P34972 whole entry): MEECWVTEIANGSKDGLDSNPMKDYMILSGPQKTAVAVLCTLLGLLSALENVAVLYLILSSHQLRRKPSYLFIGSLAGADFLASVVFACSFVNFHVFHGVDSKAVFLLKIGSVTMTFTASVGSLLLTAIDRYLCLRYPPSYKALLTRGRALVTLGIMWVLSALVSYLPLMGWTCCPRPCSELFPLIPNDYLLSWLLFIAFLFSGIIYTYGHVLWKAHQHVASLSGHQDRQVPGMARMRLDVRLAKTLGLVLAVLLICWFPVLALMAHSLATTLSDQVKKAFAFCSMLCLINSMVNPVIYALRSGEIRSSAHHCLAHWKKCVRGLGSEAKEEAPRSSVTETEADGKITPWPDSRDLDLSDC
T2 sequence (P21554 whole entry): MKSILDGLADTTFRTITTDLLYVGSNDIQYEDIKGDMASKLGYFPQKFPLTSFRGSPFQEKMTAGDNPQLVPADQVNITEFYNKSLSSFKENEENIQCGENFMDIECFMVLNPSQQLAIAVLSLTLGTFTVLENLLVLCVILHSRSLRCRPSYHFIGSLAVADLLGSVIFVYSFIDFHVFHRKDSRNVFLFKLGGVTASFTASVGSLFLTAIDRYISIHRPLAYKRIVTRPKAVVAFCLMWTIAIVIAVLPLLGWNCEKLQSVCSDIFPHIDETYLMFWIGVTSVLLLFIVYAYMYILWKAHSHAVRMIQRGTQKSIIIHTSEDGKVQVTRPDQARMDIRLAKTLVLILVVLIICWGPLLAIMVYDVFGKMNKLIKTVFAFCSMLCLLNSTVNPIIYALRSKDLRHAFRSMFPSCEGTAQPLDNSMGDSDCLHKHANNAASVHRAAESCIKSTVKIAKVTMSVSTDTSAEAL
Chain of Prostaglandin G/H synthase 1 (P23219 whole entry): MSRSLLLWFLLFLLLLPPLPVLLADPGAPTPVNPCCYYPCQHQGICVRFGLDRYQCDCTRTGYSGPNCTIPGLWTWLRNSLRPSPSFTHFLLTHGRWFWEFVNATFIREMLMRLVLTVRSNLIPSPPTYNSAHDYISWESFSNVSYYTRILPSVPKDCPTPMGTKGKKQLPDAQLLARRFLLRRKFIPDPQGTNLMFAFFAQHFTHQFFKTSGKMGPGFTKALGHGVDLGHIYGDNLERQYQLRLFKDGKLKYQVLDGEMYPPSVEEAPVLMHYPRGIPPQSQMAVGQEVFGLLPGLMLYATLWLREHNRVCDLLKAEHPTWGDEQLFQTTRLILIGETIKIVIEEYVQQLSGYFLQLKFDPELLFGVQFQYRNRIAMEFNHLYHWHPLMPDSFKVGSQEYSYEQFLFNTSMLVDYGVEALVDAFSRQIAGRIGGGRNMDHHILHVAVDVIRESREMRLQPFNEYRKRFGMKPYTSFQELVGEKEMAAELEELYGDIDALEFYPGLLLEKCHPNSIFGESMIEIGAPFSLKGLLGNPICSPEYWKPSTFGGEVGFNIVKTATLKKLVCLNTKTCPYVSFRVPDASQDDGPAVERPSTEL

Row | IC50 [7] [µM] | IC50 [14] [µM] | SMILES | Activity [1] [%] | Activity [2] [%] | Activity [3] [%] | inhibition [4] [%] | Activity [5] [%] | Activity [6] [%] | Activity [7] | Activity [8] | Activity [9] [%] | Activity [10] [%] | Activity [11] [%] | Activity [12] | Activity [13] | Ki [15] [nM] | Ki [16] [nM] | inhibition [17] [%]
1 |  |  | CC(=O)NCc1ccc(O)cc1 | 97 | 71 | 37 | 4 | 5 | 7 | inactive | Non-toxic | 227 | 128 | 50 | inactive |  |  |  | 
2 | 234 | 138 | COc1cc(NC(C)=O)ccc1O |  |  |  | 8 | 16 | 22 |  |  |  |  |  |  | Toxic |  |  | 
3 |  |  | CCCCC/C=C\C/C=C\C/C=C\C/C=C\CCCC(=O)Nc1ccc2[nH]ncc2c1 |  |  |  | 2 |  |  |  |  |  |  |  |  |  | 300 | 1000 | 1
4 |  |  | CCCCC/C=C\C/C=C\C/C=C\C/C=C\CCCC(=O)NCc1ccc(O)cc1 |  |  |  | 88 |  |  |  |  |  |  |  |  |  | 200 | 100 | 56
